The values that follow come from ChEMBL document CHEMBL1148516, “Design and evaluation of new antipsoriatic antedrug candidates having 16-en-22-oxa-vitamin D3 structures” (Bioorg Med Chem Lett, 2006).

One data set has as its system Keratinocyte. In words: Antiproliferative activity against human keratinocyte assessed as inhibition of [3H]TdR uptake. It is filed as functional, cell-based.
A further data set concerns Mus musculus. In words: Calcemic activity in percutaneously dosed mouse relative to control. Type of data set: functional. In a few lines:
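Mice received a single percutaneous dose of test compound or vehicle, n = 3. Blood ionized Ca (mmol/L) was measured. Activity (%) = (analog Ca − vehicle Ca)/vehicle Ca × 100.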

Data set [1] addresses T1, Vitamin D3 receptor (Gallus gallus) (UniProt O42392).
T1 sequence (whole entry): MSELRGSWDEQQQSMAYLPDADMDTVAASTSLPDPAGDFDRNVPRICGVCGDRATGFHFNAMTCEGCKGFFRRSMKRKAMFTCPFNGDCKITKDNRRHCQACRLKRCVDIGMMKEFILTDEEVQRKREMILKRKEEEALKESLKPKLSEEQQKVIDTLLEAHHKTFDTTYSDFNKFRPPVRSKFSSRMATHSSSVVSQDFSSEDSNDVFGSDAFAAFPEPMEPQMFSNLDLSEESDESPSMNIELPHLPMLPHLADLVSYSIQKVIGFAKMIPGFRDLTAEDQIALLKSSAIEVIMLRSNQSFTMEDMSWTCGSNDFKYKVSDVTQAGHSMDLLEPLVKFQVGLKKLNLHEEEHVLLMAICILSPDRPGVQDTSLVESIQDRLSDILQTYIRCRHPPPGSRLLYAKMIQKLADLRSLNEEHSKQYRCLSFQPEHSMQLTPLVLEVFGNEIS
In words: Binding affinity to chick VDR. In a few lines:
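Receptor affinity is expressed as a percentage relative to calcitriol, set at 100%. Each value is the average of duplicate measurements.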

Data set [2] is described as follows: Clearance in rat at 1000 ug/kg, iv. It is filed as ADME, organism-based. To be noted: in vivo, 1 mg/kg. In a few lines: (§1)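 Rats were dosed intravenously at 10 µg/kg or 1000 µg/kg. Total clearance (mL/h/kg) is the mean of 3–4 rats.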
The species entered for the next data set is Homo sapiens. Kind of data set: Clearance in human liver S9 fraction. It is filed as ADME. In a few lines: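 Compound was incubated with human liver S9 in the presence of NADPH. The elimination rate was taken from the time course of compound concentration in the reaction mixture. Clearance is given as mL/min/mg S9 protein, mean of two experiments.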

Data set [3] is described as follows: Clearance in rat at 10 ug/kg, iv. It is filed as ADME, organism-based. To be noted: in vivo, 0.01 mg/kg. In a few lines: as §1

Bounds are passed on as bounds.

Turning to `C=C1/C(=C\C=C2/CCC[C@@]3(C)C2CC[C@@H]3[C@H](C)CCC(=O)OC(C)(C)C)C[C@@H](O)C[C@@H]1O` (some centres not stated), the IC50 (usually the concentration needed to halve the response being measured) in the data set with Keratinocyte was determined as 0.017 µM. The Blood ionized calcium in the data set on Mus musculus was 1.77 mmol/L.

In turn, `C=C1/C(=C\C=C2/CCC[C@]3(C)[C@@H]([C@H](C)CCCC(C)(C)O)CC[C@@H]23)C[C@@H](O)C[C@@H]1O` returned an Activity in data set [1] of 100%.

For `C=C1/C(=C\C=C2/CCC[C@]3(C)C([C@H](C)OCC(=O)O)=CCC23)C[C@@H](O)C[C@@H]1O` (some centres not stated), the 50% inhibitory concentration (IC50) in the data set with Keratinocyte was over 1 µM. The Activity in data set [1] came out at 0.04%. Besides, the Blood ionized calcium in the data set on Mus musculus was 1.38 mmol/L.

With `C=C1/C(=C\C=C2/CCC[C@]3(C)C([C@H](C)OCCC(C)(C)O)=CCC23)CC(O)CC1O` (single isomer, unassigned), in the data set on Keratinocyte, the IC50 was found to be 0.0504 µM. The Blood ionized calcium in the data set on Mus musculus is recorded as 2.16 mmol/L.

Regarding `C=C1/C(=C\C=C2/CCC[C@]3(C)C([C@H](C)O)=CCC23)C[C@@H](O)C[C@@H]1O` (some centres not stated), the IC50 with Keratinocyte is over 1 µM. This molecule also had an Activity in data set [1] of 0.32%. Moreover, the Blood ionized calcium in the data set with Mus musculus is on record as 1.4 mmol/L.

For the molecule `C=C1/C(=C\C=C2/CCC[C@]3(C)C([C@H](C)OCC(=O)NC(C)(C)C)=CCC23)C[C@@H](O)C[C@@H]1O` (some centres not stated), the IC50 in the data set with Keratinocyte amounted to 0.0044 µM. For the same molecule, in data set [1], the Activity came out at 22.2%. Moreover, the Blood ionized calcium in the data set with Mus musculus is 2.16 mmol/L.

Take `C=C1/C(=C\C=C2/CCC[C@]3(C)C([C@H](C)OCC(=O)OC(C)(C)C)=CCC23)C[C@@H](O)C[C@@H]1O` (some centres not stated): the IC50 with Keratinocyte stood at 0.0089 µM. This molecule registered an Activity in data set [1] of 40.1%. Further, in the data set on Mus musculus, the Blood ionized calcium is listed as 1.65 mmol/L.

Consider `C=C1/C(=C\C=C2/CCC[C@]3(C)C([C@H](C)OCC(=O)NCC(C)(C)C)=CCC23)C[C@@H](O)C[C@@H]1O` (some centres not stated), for which the IC50 in the data set with Keratinocyte is 0.0174 µM. The Activity in data set [1] was found to be 18%. Further, in the data set on Mus musculus, the Blood ionized calcium is 1.82 mmol/L.

As to `C=C1/C(=C\C=C2/CCC[C@@]3(C)C2CC[C@@H]3[C@H](C)OCC(=O)OC(C)(C)C)C[C@@H](O)C[C@@H]1O` (some centres not stated), the IC50 in the data set with Keratinocyte is 0.0884 µM. In addition, in the data set on Mus musculus, the Blood ionized calcium is reported as 1.49 mmol/L.

As to `C=C1/C(=C\C=C2/CCC[C@]3(C)C([C@H](C)OCC(=O)OC(C)(CC)CC)=CCC23)C[C@@H](O)C[C@@H]1O` (some centres not stated), the 50% inhibitory concentration (IC50) in the data set with Keratinocyte was determined as 0.0008 µM. The clearance – broadly, a measure of how efficiently the substance is removed, as volume per time – in data set [2] was 5.69 L/h/kg. In the data set filed under Homo sapiens, this molecule returned a CL of 1421 µL/min/mg. This molecule also showed an Activity in data set [1] of 45.1%. In the data set on Mus musculus, the Blood ionized calcium was 1.57 mmol/L.

As for `C=C1/C(=C\C=C2/CCC[C@]3(C)C([C@H](C)OCC(=O)NCC(F)(F)C(F)(F)F)=CCC23)C[C@@H](O)C[C@@H]1O` (some centres not stated), the IC50 with Keratinocyte came to 0.0019 µM. The clearance in data set [2] is 7.85 L/h/kg. Also, the CL in the data set listed under Homo sapiens came to 278 µL/min/mg. The Activity in data set [1] turned out to be 34.4%. Further, in the data set on Mus musculus, the Blood ionized calcium is listed as 1.58 mmol/L.

For `C=C1/C(=C\C=C2/CCC[C@]3(C)[C@@H]([C@H](C)OCCC(C)(C)O)CC[C@@H]23)C[C@@H](O)C[C@@H]1O` [MAXACALCITOL], in the data set with Keratinocyte, the concentration for half-maximal inhibition (IC50) was determined as 0.0226 µM. In data set [3], the clearance is 1.26 L/h/kg. For the same molecule, in the data set filed under Homo sapiens, the CL came to 7 µL/min/mg. This molecule also returned an Activity in data set [1] of 20%. Further, in the data set with Mus musculus, the Blood ionized calcium was 2.6 mmol/L.
